Assay results from ChEMBL document CHEMBL5247591, “Single-digit nanomolar inhibitors lock the aromatase active site via a dualsteric targeting strategy” (Eur J Med Chem, 2022).
Activity calls are given as the source filed them. No cut-off for these calls is given here.

Tests used:
Aromatase [1] = biological target: T1, Aromatase (Homo sapiens, UniProt P11511); test: Inhibition of human placental microsome aromatase using androstenedione as substrate assessed as reduction in 3H2O formation preincubated for 5 mins in presence of NADPH followed by microsomal protein addition and measured after 3 hrs; type: microsomes, Placenta
T1 sequence (P11511 whole entry): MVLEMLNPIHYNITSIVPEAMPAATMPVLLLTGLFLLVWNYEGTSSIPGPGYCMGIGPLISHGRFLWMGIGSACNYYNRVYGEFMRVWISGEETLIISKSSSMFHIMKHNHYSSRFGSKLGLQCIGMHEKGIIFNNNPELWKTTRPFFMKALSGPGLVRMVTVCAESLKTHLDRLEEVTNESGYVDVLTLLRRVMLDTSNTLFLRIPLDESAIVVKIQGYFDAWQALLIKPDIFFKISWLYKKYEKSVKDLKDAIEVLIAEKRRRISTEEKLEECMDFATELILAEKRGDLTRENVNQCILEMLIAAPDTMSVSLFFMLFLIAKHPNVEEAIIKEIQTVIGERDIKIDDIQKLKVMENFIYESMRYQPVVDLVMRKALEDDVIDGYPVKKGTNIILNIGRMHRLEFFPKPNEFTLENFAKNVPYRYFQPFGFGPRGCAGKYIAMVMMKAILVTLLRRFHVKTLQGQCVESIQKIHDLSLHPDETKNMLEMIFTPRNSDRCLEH

MCF7 = test: Antiproliferative activity against estrogen positive human MCF7 cells assessed as inhibition of cell growth upto 50 uM incubated for 72 hrs by cell counting analysis; type: functional, cell-based
How it was run: (§1)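 Cells seeded in duplicate (50.000 cells/well for MCF-7 and MDA-MB-231, 90.000 cells/well for MCF-10A). 24 h later exposed 72 h to 50-0.1 μM compound, with or without 1 μM testosterone; medium and treatments replaced at 48 h. Cells harvested with trypsin and counted with a cell counter. Three experiments.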

MCF-10A = test: Cytotoxicity against human MCF-10A cells assessed as inhibition of cell growth upto 50 uM incubated for 72 hrs by cell counting analysis; type: toxicity, cell-based; how it was run: as §1
MDA-MB-231 = test: Antiproliferative activity against estrogen negative human MDA-MB-231 cells assessed as inhibition of cell growth upto 50 uM incubated for 72 hrs by cell counting analysis; type: functional, cell-based; how it was run: as §1
Aromatase [2] = biological target: T1, Aromatase; test: Inhibition of recombinant human aromatase preincubated for 10 mins followed by substrate and beta-NADP+ addition and measured for 60 mins by fluorescence based assay
How it was run: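 Recombinant human aromatase with NADPH-generating system in aromatase assay buffer. Compounds tested at 1000, 100, 10, 1 and 0.1 nM, DMSO final ≤0,25% (v/v). Preincubated 37°C for 10 min, then fluorogenic substrate/β-NADP+ added. Fluorescence read at 488/527 nm for 60 min.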

Row | Compound | IC50 (Aromatase [1]) [nM] | IC50 (Aromatase [2]) [nM] | inhibition (MCF7) | Activity (MCF-10A) | inhibition (MDA-MB-231)
1 | O=C(c1ccc(O)cc1)c1ccc(Cn2ccnc2)cc1 | 1100 |  |  |  | 
2 | COc1ccc(C(=O)c2cccc(Cn3ccnc3)c2)cc1 |  | 13 | inactive | Non-Toxic | inactive
3 | O=C(c1ccc(Cn2ccnc2)cc1)c1ccc(-c2ccccc2)cc1 | 2530 |  |  |  | 
4 | CCCCCOc1ccc(C(=O)c2ccc(Cn3ccnc3)cc2)cc1 |  | 1300 | inactive | Non-Toxic | inactive
5 | CCC#CCOc1ccc(C(=O)c2ccc(Cn3ccnc3)cc2)cc1 |  | 1420 | inactive | Non-Toxic | inactive

Second part, led by results:

Row | IC50 (Aromatase [1]) [nM] | IC50 (Aromatase [2]) [nM] | Compound | inhibition (MCF7) | Activity (MCF-10A) | inhibition (MDA-MB-231)
6 |  | 2 | CCCOc1ccc(C(=O)c2cccc(Cn3ccnc3)c2)cc1 | inactive | Non-Toxic | inactive
7 |  | 650 | C#CCOc1ccc(C(=O)c2cccc(Cn3ccnc3)c2)cc1 | inactive | Non-Toxic | inactive
8 |  | 9 | CCC#CCOc1ccc(C(=O)c2cccc(Cn3ccnc3)c2)cc1 | inactive | Non-Toxic | inactive
9 |  | 42 | CCCCCOc1ccc(C(=O)c2cccc(Cn3ccnc3)c2)cc1 | inactive | Non-Toxic | inactive
10 |  | 13 | O=C(c1ccc(O)cc1)c1cccc(Cn2ccnc2)c1 | inactive | Non-Toxic | inactive
11 | 238 |  | COc1ccc(C(=O)c2ccc(Cn3ccnc3)cc2)cc1 |  |  | 
12 |  | 374 | CCCOc1ccc(C(=O)c2ccc(Cn3ccnc3)cc2)cc1 | inactive | Non-Toxic | inactive
13 |  | 210 | C#CCOc1ccc(C(=O)c2ccc(Cn3ccnc3)cc2)cc1 | inactive | Non-Toxic | inactive
